Our source for the EC50 and CC50 values is ChEMBL document CHEMBL1144701, “Synthesis and anti-HIV1 biological activity of novel 5''-ATSAO compounds” (Bioorg Med Chem, 2008).

The test system of data set [1] is Human immunodeficiency virus 2. Put plainly: Antiviral activity against HIV2 ROD in CEM cells assessed as inhibition of virus-induced cytopathogenicity after 4 days. The data set is classed as functional, organism-based. The following applies: Human immunodeficiency virus 2, ROD, CCRF-CEM, 96 h. Summed up: (§1)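 CEM cells at 4 × 10⁵/mL infected with about 100 CCID₅₀ per mL of cell suspension (HIV-1 IIIB or HIV-2 ROD). Infected suspension mixed 1:1 with serial compound dilutions. Giant cell formation scored microscopically after 4 days. EC₅₀ is the concentration inhibiting virus-induced cytopathicity by 50%.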
For orientation: Damage to the host cells serves as the signal in cytopathic effect assays.

Data set [2] deals with Human immunodeficiency virus 1. Briefly: Antiviral activity against HIV1 3B in CEM cells assessed as inhibition of virus-induced cytopathogenicity after 4 days. Conditions: Human immunodeficiency virus 1, 3B, CCRF-CEM, 96 h. Format: functional, organism-based. In a few lines: as §1
Data set [3] in a line: Cytotoxicity against mock-infected human CEM cells assessed as reduction of cell viability after 4 days. Format: cell-based. The following applies: mock-infected CEM (CCRF-CEM) cells. Summed up: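 Mock-infected CEM cells, plated as in the parallel infection assay at 4 × 10⁵/mL, mixed 1:1 with serial compound dilutions. CC₅₀ is the concentration reducing the number of viable cells by 50%.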

The subject of data set [4] is Human immunodeficiency virus 1. Briefly: Antiviral activity against HIV1 in MT4 cells. Format: functional, organism-based. The following applies: Human immunodeficiency virus 1, MT4.

Molecules are shown by their SMILES. Bounds are passed on as bounds.

Consider `Cc1cn([C@@H]2O[C@H](CO[Si](C)(C)C(C)(C)C)[C@]3(C(N)=C(c4ccccc4)S(=O)(=O)N3C)[C@H]2O[Si](C)(C)C(C)(C)C)c(=O)n(C)c1=O`, for which the half-maximal effective concentration (EC50) in data set [1] and in data set [2] was > 2 µM in each case. For the same molecule, the half-maximal cytotoxic concentration (CC50) at 96 h in data set [3] turned out to be 10.9 µM.
As for `CCn1c(=O)c(C)cn([C@@H]2O[C@H](CO[Si](C)(C)C(C)(C)C)[C@@]3(NS(=O)(=O)C(c4ccccc4)=C3N)[C@H]2O[Si](C)(C)C(C)(C)C)c1=O`, the EC50 in data set [1] and in data set [2] was > 50 µM throughout. Also, the CC50 at 96 h in data set [3] was ≥ 10 µM.
As to `Cc1cn([C@@H]2O[C@H](CO[Si](C)(C)C(C)(C)C)[C@@]3(NS(=O)(=O)C=C3N)[C@H]2O[Si](C)(C)C(C)(C)C)c(=O)[nH]c1=O`, the figures for the EC50 in data set [1], in data set [2] and in data set [4] were > 100 µM, 0.33 µM and 0.13 µM, respectively. Further, the CC50 at 96 h in data set [3] is 19.1 µM.
For `Cc1cn([C@@H]2O[C@H](CO[Si](C)(C)C(C)(C)C)[C@@]3(NS(=O)(=O)C(c4ccccc4)=C3N)[C@H]2O[Si](C)(C)C(C)(C)C)c(=O)[nH]c1=O`, the EC50 in data set [1] and in data set [2] was ≥ 2 µM in each case. The CC50 at 96 h in data set [3] was ≥ 10 µM.
For `Cc1cn([C@@H]2O[C@H](CO[Si](C)(C)C(C)(C)C)[C@@]3(NS(=O)(=O)C(c4ccccc4)=C3N)[C@H]2O[Si](C)(C)C(C)(C)C)c(=O)n(C(=O)OC(C)(C)C)c1=O`, the figures for the EC50 in data set [1] and in data set [2] were 30 µM and > 50 µM, respectively. In data set [3], the cytotoxic concentration (CC50) at 96 h was ≥ 10 µM.
For the molecule `Cc1cn([C@@H]2O[C@H](CO[Si](C)(C)C(C)(C)C)[C@@]3(OS(=O)(=O)C=C3N)[C@H]2O[Si](C)(C)C(C)(C)C)c(=O)[nH]c1=O`, the EC50 in data set [1] is > 4 µM. The CC50 at 96 h in data set [3] is 16 µM.
Consider `Cc1cn([C@@H]2O[C@H](CO[Si](C)(C)C(C)(C)C)[C@@]3(NS(=O)(=O)C(c4ccccc4)=C3N)[C@H]2O[Si](C)(C)C(C)(C)C)c(=O)n(C)c1=O`, for which the EC50 in data set [1] and in data set [2] was > 50 µM throughout. Besides, the half-maximal cytotoxic concentration (CC50) at 96 h in data set [3] is ≥ 10 µM.

The EC50 is the midpoint of the concentration-response curve. Broadly, the CC50 is the concentration at which the toxic effect on the cells reaches its halfway point.
